The source made the active and inactive calls.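 Rule for the calls: active = compounds whose half-inhibition concentration IC50 on CK1 delta kinase is at most 1 µM; inactive = the rest.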

Chain of Casein kinase I isoform delta (Homo sapiens) (P48730 whole entry, looked up, canonical isoform): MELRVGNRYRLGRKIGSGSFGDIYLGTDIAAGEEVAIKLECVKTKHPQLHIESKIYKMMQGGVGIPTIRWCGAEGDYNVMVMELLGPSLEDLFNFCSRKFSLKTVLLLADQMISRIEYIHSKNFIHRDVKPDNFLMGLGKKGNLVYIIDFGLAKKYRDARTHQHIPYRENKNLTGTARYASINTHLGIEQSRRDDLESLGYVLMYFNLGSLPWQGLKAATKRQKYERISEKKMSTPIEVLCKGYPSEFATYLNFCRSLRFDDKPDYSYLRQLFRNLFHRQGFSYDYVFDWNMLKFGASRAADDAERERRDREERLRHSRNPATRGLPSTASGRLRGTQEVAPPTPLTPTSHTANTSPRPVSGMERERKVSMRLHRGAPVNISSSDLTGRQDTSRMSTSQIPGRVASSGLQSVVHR

The target of this experiment is Casein kinase I isoform delta (Homo sapiens) (UniProt P48730). Nature of the experiment: CK1d kinase inhibitors, late-stage follow-up, biochemical, radioactive 33P-ATP, purified kinase, powder samples (AID 463077). Particulars: 33P-ATP filter-binding, CK1tide. In outline:
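Evaluation: IC50 from radioactivity signal ratios plotted against compound concentration; Test system: purified human CK1d kinase; Reagent: 20 µM CK1tide with radiolabelled ATP; Times: kinase reaction run 120 min at room temperature; Buffer or medium: HEPES reaction buffer at pH 7.5, 1% DMSO; Detection: filter-binding measurement of 33P label incorporated into peptide.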
As for `FC(F)(F)c1ccc2nc(CNc3nc(N4CCOCC4)nc4c3ncn4-c3ccsc3)[nH]c2c1`, the concentration for half-maximal inhibition (IC50) was 13 nM.
Under `O=[N+]([O-])c1ccc2nc(CNc3nc(N4CCOCC4)nc4c3ncn4-c3ccsc3)[nH]c2c1` stands 21 nM.
Under `CC(C)n1cnc2c(NCc3nc4c([N+](=O)[O-])cccc4[nH]3)nc(N3CCOCC3)nc21` stands 815 nM; under `Cc1ccnc(NC(=O)CCCOc2cc(=O)n(C)c3ccccc23)c1`, “inactive”; under `FC(F)(F)c1cccc2[nH]c(CNc3nc(N4CCOCC4)nc4c3ncn4-c3ccsc3)nc12`, 128 nM.
Under `N#Cc1ccc2nc(CNc3nc(N4CCOCC4)nc4c3ncn4-c3ccsc3)[nH]c2c1` stands 11 nM; under `COc1ccc2nc(CNc3nc(N4CCOCC4)nc4c3ncn4-c3ccsc3)[nH]c2c1`, 17 nM.
Take `O=[N+]([O-])c1cccc2[nH]c(CNc3nc(N4CCOCC4)nc4c3ncn4-c3ccsc3)nc12`: the half-maximal inhibitory concentration (IC50) is 49 nM.
Under `Fc1ccc2nc(CNc3nc(N4CCOCC4)nc4c3ncn4-c3ccsc3)[nH]c2c1` stands 50 nM.
Under `c1ccc2[nH]c(CNc3nc(N4CCOCC4)nc4c3ncn4-c3ccsc3)nc2c1` stands 161 nM; under `CCOC(=O)c1cccc2[nH]c(CNc3nc(N4CCOCC4)nc4c3ncn4-c3ccsc3)nc12`, 361 nM; under `Clc1ccc2nc(CNc3nc(N4CCOCC4)nc4c3ncn4-c3ccsc3)[nH]c2c1`, 105 nM.
Under `c1ccc2cc3[nH]c(CNc4nc(N5CCOCC5)nc5c4ncn5-c4ccsc4)nc3cc2c1` stands 129 nM.

The values are drawn from PubChem BioAssay AID463077 (The Scripps Research Institute Molecular Screening Center, 2010).
